Laboratory results from ChEMBL document CHEMBL2176979, “Ligand-based design, synthesis, and biological evaluation of 2-aminopyrimidines, a novel series of receptor for advanced glycation end products (RAGE) inhibitors” (J Med Chem, 2012).
Active and inactive are the calls of the source. The rule behind the calls is not given here.

What was measured:
[1] = target: T1, Advanced glycosylation end product-specific receptor (Homo sapiens, UniProt Q15109); assay: Inhibition of human recombinant biotinylated receptor for advanced glycation end product expressed in Escherichia coli DE3 assessed as inhibition of binding to amyloid beta (1 to 42) at 20 uM after 60 mins by TMB-ELISA
Method in brief: (§1)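 Biotinylated human RAGE (1 μg, made in Origami2(DE3) with BirA) incubated on a streptavidin plate with oligomeric Aβ (10 μM stock pre-aggregated 24 h at 4 °C; 1 μL per well). Compound 20 μM in TBS-T/2.5% BSA, 60 min at ambient temperature. Bound Aβ detected with HRP-4G8 (1:1000) for 60 min, then TMB, read at 450 nm. Duplicates, mean ± SD.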

[2] = target: Advanced glycosylation end product-specific receptor (Rattus norvegicus) (UniProt Q63495); assay: Inhibition of receptor for advanced glycation end product binding to amyloid beta 42 in rat C6 cells assessed as NFkappaB activation at 0.1 to 10 uM after 18 hrs by reporter gene assay; type: cell-based
[3] = target: T1, Advanced glycosylation end product-specific receptor; assay: Inhibition of human recombinant biotinylated receptor for advanced glycation end product expressed in Escherichia coli DE3 assessed as inhibition of binding to amyloid beta (1 to 42) after 60 mins by TMB-ELISA; method in brief: as §1
[4] = tested on: Mus musculus; assay: Inhibition of RAGE-mediated influx of human amyloid beta (1 to 42) into ICR mouse brain at 25 mg/kg, ip administered 20 mins prior to human amyloid beta (1 to 42)-injection measured after 30 mins by ELISA relative to control
[5] = tested on: Mus musculus; assay: Reduction in human amyloid beta (1 to 42) level in ICR mouse plasma at 25 mg/kg, ip administered 20 mins prior to human amyloid beta (1 to 40)-injection measured after 30 mins by ELISA relative to control; type: functional; parameters: scale not given: the % may be the effect or the level left; settings: route intraperitoneal, in the assay text read “human amyloid beta (1 to 42)-injection” for “human amyloid beta (1 to 40)-injection”
Method in brief: (§2)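 Male ICR mice, 3 months old (n = 4), given test compound 25 mg/kg or vehicle ip. After 20 min, 200 μL of 25 μM human Aβ1−42 in PBS injected into the tail vein and left to circulate 30 min. Retro-orbital blood taken into EDTA tubes before sacrifice. Human Aβ measured in brain extracts (pg/mg protein) and plasma (ng/mL).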

[6] = tested on: C6; assay: Cytotoxicity against rat C6 cells at 0.1 to 10 uM after 18 hrs; type: cell-based; settings: c6, 18 h
[7] = tested on: Mus musculus; assay: Procognitive activity in transgenic mouse expressing PS1/APP swedish mutant assessed as spontaneous alteration at 50 mg/kg/day, po administered for 3 months measured after 2 months by Y maze test (reference value: 50.95 +/- 10.8%); type: functional
[8] = tested on: Mus musculus; assay: Antialzheimer activity in transgenic mouse expressing PS1/APP swedish mutant assessed as insoluble amyloid beta (1 to 42) level per mg of protein in brain at 50 mg/kg/day, po for 3 months by ELISA (reference value: 513.73 +/- 219.56 ng per mg of protein); type: functional
[9] = tested on: Mus musculus; assay: Antialzheimer activity in transgenic mouse expressing PS1/APP swedish mutant assessed as soluble amyloid beta (1 to 42) level per mg of protein in brain at 50 mg/kg/day, po for 3 months by ELISA (reference value: 17.34 +/- 5.17 ng per mg of protein); type: functional
[10] = tested on: Mus musculus; assay: Inhibition of RAGE-mediated influx of human amyloid beta (1 to 42) into ICR mouse brain at 25 mg/kg, ip administered 20 mins prior to human amyloid beta (1 to 40)-injection measured after 30 mins by ELISA relative to control; type: functional; settings: in the assay text read “human amyloid beta (1 to 42)-injection” for “human amyloid beta (1 to 40)-injection”, route intraperitoneal; method in brief: as §2
[11] = target: T1, Advanced glycosylation end product-specific receptor; assay: Binding affinity to human recombinant biotinylated receptor for advanced glycation end product expressed in Escherichia coli DE3 after 1 min by surface plasmon resonance assay
Method in brief: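 SPR with biotinylated RAGE captured to saturation on Neutravidin-coated chip channels, with a blank reference channel. Running buffer TBS (pH 7.4) with 0.05% Tween 20. Compounds serially diluted 50 to 3.1 μM in 2% DMSO, injected 1 min at 100 μL/min, then 400 s buffer dissociation. Responses reference-subtracted. Constants from a global Langmuir 1:1 fit.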

[12] = tested on: Mus musculus; assay: Antialzheimer activity in transgenic mouse expressing PS1/APP swedish mutant assessed as insoluble amyloid beta (1 to 40) level per mg of protein in brain at 50 mg/kg/day, po for 3 months by ELISA (reference value: 137.38+/- 58.13 ng per mg of protein); type: functional
[13] = tested on: Mus musculus; assay: Toxicity against transgenic mouse expressing PS1/APP swedish mutant assessed as lethality at 50 mg/kg/day, po administered for 3 months measured after 2 months; type: organism-based; parameters: route oral; settings: in vivo, 1461 h
Method in brief: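 Male APPsw/PS1 transgenic mice, 6 months old (n = 4−5), dosed by oral gavage at 50 mg/(kg·day) until 9 months of age. Lethality was recorded as a side effect during the study. Cognitive function (Y-maze spontaneous alternation) was assessed after 2 months of dosing.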

[14] = tested on: Mus musculus; assay: Antialzheimer activity in transgenic mouse expressing PS1/APP swedish mutant assessed as soluble amyloid beta (1 to 40) level per mg of protein in brain at 50 mg/kg/day, po for 3 months by ELISA (reference value: 8.66 +/- 1.81 ng per mg of protein); type: functional

Advanced glycosylation end product-specific receptor (Rattus norvegicus), sequence (Q63495 whole entry): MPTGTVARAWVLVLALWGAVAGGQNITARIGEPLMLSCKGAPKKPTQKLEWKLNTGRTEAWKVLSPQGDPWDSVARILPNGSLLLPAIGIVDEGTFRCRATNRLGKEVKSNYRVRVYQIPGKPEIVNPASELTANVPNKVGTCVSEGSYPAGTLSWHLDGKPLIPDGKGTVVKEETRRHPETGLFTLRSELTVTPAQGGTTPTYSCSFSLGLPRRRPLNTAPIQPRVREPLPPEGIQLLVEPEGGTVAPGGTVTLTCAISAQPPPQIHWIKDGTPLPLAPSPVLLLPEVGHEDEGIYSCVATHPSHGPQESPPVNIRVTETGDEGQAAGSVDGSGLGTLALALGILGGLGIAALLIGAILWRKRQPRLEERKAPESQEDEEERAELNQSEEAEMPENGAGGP
T1 sequence (Q15109 whole entry): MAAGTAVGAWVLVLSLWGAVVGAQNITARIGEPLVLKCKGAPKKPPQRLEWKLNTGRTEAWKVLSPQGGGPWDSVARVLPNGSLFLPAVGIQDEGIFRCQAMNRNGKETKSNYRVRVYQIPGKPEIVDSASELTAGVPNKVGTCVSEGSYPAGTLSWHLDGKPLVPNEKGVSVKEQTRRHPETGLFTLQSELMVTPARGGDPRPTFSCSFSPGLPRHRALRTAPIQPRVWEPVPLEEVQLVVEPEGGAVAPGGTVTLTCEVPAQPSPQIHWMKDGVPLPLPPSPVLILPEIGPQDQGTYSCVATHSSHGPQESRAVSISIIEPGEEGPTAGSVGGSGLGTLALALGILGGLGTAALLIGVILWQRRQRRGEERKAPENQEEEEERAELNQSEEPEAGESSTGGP

| SMILES | inhibition [1] | further results |
| --- | --- | --- |
| Cc1nc(NC(=O)CCCO)nc(C)c1OCc1ccccc1 | inactive |  |
| CCN(CC)CCOc1ccc(Nc2nc(C)cc(C3CCCCC3)n2)cc1 | 30.6% |  |
| CCN(CC)CCOc1cccc(Nc2nc(-c3ccc(Cl)cc3)cc(-c3ccc(Cl)cc3)n2)c1 | 54% | inhibition [2]: Active; Activity [7]: 63.6%; Activity [8]: 354 ng/mg; IC50 [3]: 16.5 µM; Activity [9]: 12 ng/mg; inhibition in vivo at 25 mg/kg [10]: 34.3%; Activity [11]: Dose-dependent effect; Kd [11]: 102 µM; Activity [5]: 3.7%; Activity [6]: Non-toxic; Activity [12]: 98.5 ng/mg; Activity [13]: Non-toxic; Activity [14]: 6.25 ng/mg |
| CCN(CC)CCCCNc1nc(C)c(OCc2ccccc2)c(C)n1 | inactive |  |
| CCN(CC)CCOc1ccc(Nc2nc(C)cc(-c3ccc(OCCC4CCCCC4)cc3)n2)cc1 | 32.7% |  |
| COc1c(C)nc(NC(=O)CCCC(=O)O)nc1C | inactive |  |
| CCN(CC)CCCC(=O)Nc1nc(C)c(O)c(C)n1 | inactive |  |
| CCN(CC)CCOc1ccc(Nc2nc(C)cc(N3CCCCC3)n2)cc1 | 43.3% |  |
| CCN(CC)CCOc1cccc(Nc2nc(C)cc(C)n2)c1 | 20.8% |  |
| CCN(CC)CCCCNc1nc(C)c(OC)c(C)n1 | inactive |  |
| CCN(CC)CCOc1ccc(Nc2nc(C)c(OCc3ccccc3)c(C)n2)cc1 | 14.6% |  |
| CCN(CC)CCOc1ccc(Nc2nc(C)c(O)c(C)n2)cc1 | 16.2% |  |
| CCN(CC)CCOc1ccc(Nc2nc(C)cc(C)n2)cc1 | 16% |  |
| COc1c(C)nc(NC(=O)CCCO)nc1C | inactive |  |
| CCN(CC)CCCC(=O)Nc1nc(C)c(OCc2ccccc2)c(C)n1 | inactive |  |
| Cc1nc(NC(=O)CCCC(=O)O)nc(C)c1OCc1ccccc1 | inactive |  |
| CCN(CC)CCCCNc1nc(C)c(O)c(C)n1 | inactive |  |
| CCN(CC)CCCC(=O)Nc1nc(C)c(OC)c(C)n1 | inactive |  |

More lines, main results first:

| inhibition [1] | SMILES | further results |
| --- | --- | --- |
| inactive | CCN(CC)CCOc1ccc(Nc2nc(C)cc(-c3ccc(OCCc4ccc(Cl)cc4)cc3)n2)cc1 |  |
| 70.8% | CCN(CC)CCOc1ccccc1Nc1nc(-c2ccc(Cl)cc2)cc(-c2ccc(Cl)cc2)n1 | inhibition [2]: Active; IC50 [3]: 4.6 µM; inhibition in vivo at 25 mg/kg [4]: 18.3%; Activity [5]: 2.8%; Activity [6]: Non-toxic |
| 41.6% | CCN(CC)CCOc1cccc(Nc2nc(C)cc(-c3ccc(Cl)cc3)n2)c1 |  |
| 45.6% | CCN(CC)CCOc1cccc(Nc2nc(C)cc(-c3ccc(OC4CCCCC4)cc3)n2)c1 |  |
| 26.3% | CCN(CC)CCOc1cccc(Nc2nc(-c3ccc(Cl)cc3)cc(-n3cccc3)n2)c1 |  |
| 49.6% | CCN(CC)CCOc1cccc(Nc2nc(C)cc(-c3ccc(OCCC4CCCCC4)cc3)n2)c1 | inhibition [2]: Active; inhibition in vivo at 25 mg/kg [4]: 12.1%; Activity [5]: 5%; Activity [6]: Non-toxic |
| 33% | CCN(CC)CCOc1ccc(Nc2nc(C)cc(-c3ccccc3)n2)cc1 |  |
| 4.5% | CCN(CC)CCOc1cccc(Nc2nc(-c3ccc(Cl)cc3)cc(N3CCN(C)CC3)n2)c1 |  |
| 37.1% | CCN(CC)CCOc1ccc(Nc2nc(C)cc(-c3ccc(Cl)cc3)n2)cc1 |  |
| 30.9% | CCN(CC)CCOc1cccc(Nc2nc(C)cc(-c3ccc(OC)cc3)n2)c1 |  |
| inactive | CCN(CC)CCOc1ccc(Nc2nc(C)cc(-c3ccc(OCCc4ccccc4)cc3)n2)cc1 |  |
| 32.7% | CCN(CC)CCOc1ccc(Nc2nc(C)cc(Nc3ccccc3)n2)cc1 |  |
| 21.1% | CCN(CC)CCOc1ccc(Nc2nc(C)cc(-c3ccc(Oc4ccc(Cl)cc4)cc3)n2)cc1 |  |
| 31.7% | CCN(CC)CCOc1ccc(Nc2nc(C)cc(-c3ccc(OC)cc3)n2)cc1 |  |
| 17.1% | CCN(CC)CCOc1cccc(Nc2nc(-c3ccc(Cl)cc3)cc(N3CCCCC3)n2)c1 |  |
| 33.6% | CCN(CC)CCOc1ccc(Nc2nc(-c3ccc(Cl)cc3)cc(-c3ccc(Cl)cc3)n2)cc1 |  |
| 3.1% | CCN(CC)CCOc1cccc(Nc2nc(-c3ccc(Cl)cc3)cc(N3CCOCC3)n2)c1 |  |
| 47.2% | CCN(CC)CCOc1ccccc1Nc1nc(C)cc(-c2ccc(Cl)cc2)n1 |  |
| 32.6% | CCN(CC)CCOc1ccc(Nc2nc(C)cc(-c3ccc(OC4CCCCC4)cc3)n2)cc1 |  |
| 21.4% | CCN(CC)CCOc1ccc(Nc2nc(C)cc(-c3ccc(Oc4ccc5ccccc5c4)cc3)n2)cc1 |  |
| 12.7% | CCN(CC)CCOc1ccc(Nc2nc(C)cc(-c3ccc(OCc4ccc(Cl)cc4)cc3)n2)cc1 |  |
